Key:
Type in all cases: tissue-based
[1] = target: T1, Amine oxidase [flavin-containing] B (Rattus norvegicus, UniProt P19643); assay: Inhibition of Sprague-Dawley rat MAO-B in brain mitochondrial homogenate assessed as 4-hydroxyquinoline by spectrophotometric method
T1 sequence (P19643 whole entry): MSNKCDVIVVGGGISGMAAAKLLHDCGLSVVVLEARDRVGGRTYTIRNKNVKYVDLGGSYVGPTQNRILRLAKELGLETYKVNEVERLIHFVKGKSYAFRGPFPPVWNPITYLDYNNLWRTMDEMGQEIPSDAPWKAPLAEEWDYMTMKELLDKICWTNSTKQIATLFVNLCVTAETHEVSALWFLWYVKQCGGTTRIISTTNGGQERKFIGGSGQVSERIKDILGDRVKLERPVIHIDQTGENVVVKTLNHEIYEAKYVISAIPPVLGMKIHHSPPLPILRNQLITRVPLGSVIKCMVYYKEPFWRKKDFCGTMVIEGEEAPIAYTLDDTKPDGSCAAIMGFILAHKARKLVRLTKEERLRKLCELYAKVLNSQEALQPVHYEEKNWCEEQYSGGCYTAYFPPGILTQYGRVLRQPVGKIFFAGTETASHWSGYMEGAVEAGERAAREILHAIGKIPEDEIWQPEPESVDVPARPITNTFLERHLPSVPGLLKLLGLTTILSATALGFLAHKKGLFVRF

[2] = target: T2, Amine oxidase [flavin-containing] A (Rattus norvegicus, UniProt P21396); assay: Inhibition of Sprague-Dawley rat MAO-A in brain mitochondrial homogenate assessed as 4-hydroxyquinoline by spectrophotometric method
T2 sequence (P21396 whole entry): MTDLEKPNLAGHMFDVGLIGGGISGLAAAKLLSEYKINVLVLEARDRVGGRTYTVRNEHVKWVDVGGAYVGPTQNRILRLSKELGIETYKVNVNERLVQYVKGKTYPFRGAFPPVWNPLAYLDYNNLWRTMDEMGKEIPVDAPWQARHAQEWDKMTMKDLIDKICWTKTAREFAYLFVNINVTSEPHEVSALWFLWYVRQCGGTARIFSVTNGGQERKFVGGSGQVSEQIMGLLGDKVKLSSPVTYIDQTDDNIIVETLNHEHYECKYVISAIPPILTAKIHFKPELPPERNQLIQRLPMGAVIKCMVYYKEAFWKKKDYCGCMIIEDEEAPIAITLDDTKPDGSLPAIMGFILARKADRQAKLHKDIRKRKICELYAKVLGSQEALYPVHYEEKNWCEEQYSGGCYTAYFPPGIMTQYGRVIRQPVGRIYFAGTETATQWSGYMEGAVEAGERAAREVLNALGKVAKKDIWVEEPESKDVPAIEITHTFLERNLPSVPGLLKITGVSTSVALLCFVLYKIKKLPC
Outline: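 The MAO-A source was a crude male Sprague-Dawley rat brain mitochondrial fraction (1 mg/mL), pretreated with (-)-L-deprenyl 250 nM. Compound in DMSO (final 5% v/v) was preincubated for 5 min, then kynuramine was added at 90 μM (KM). 4-Hydroxyquinoline formation was monitored at 314 nm for 5 min.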

[3] = target: T3, MAO-A (amine oxidase [flavin-containing] A) (Rattus norvegicus, UniProt P21396); assay: Inhibition of Sprague-Dawley rat MAO-A in brain mitochondrial homogenate assessed as 4-hydroxyquinoline at 10 uM by spectrophotometric method
T3 sequence (P21396 whole entry): T2 sequence (P21396 whole entry)
Outline: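 Crude mitochondrial fraction from male Sprague-Dawley rat brain (200-250 g) was used at 1 mg/mL and pretreated with (-)-L-deprenyl 250 nM to isolate MAO-A. Compound was given at 10 μM in DMSO (final 5% v/v) with a 5 min preincubation. Kynuramine was added at 90 μM (KM), and 4-hydroxyquinoline formation was read at 314 nm for 5 min. Values are means of 2-3 independent experiments.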

NC(=O)CCc1cc(=O)oc2cc(OCc3cccc(Cl)c3)ccc12 gave an IC50 [1] of 15.1 nM and an IC50 [2] of 4270 nM.
N#CCCc1cc(=O)oc2cc(OCc3cccc(Cl)c3)ccc12 gave an IC50 [1] of 28.8 nM and an inhibition at 10 µM [3] of 22%.
Work on O=c1cc(CCO)c2ccc(OCc3cccc(Cl)c3)cc2o1 yielded an IC50 [1] of 7.41 nM and an IC50 [2] of 4680 nM.
Compound O=c1cc(CCBr)c2ccc(OCc3cccc(Cl)c3)cc2o1 has an IC50 [1] of 32.4 nM and an inhibition at 10 µM [3] of 22%.
CCNC(=O)Nc1cc(=O)oc2cc(OCc3cccc(Cl)c3)ccc12 gave an IC50 [1] of 31600 nM.
O=C(O)CCc1cc(=O)oc2cc(OCc3cccc(Cl)c3)ccc12 showed an IC50 [1] of 1200 nM and an inhibition at 10 µM [3] of 13%.
O=c1cc(CCN2CCCCC2)c2ccc(OCc3cccc(Cl)c3)cc2o1 gave an IC50 [1] of 3800 nM and an inhibition at 10 µM [3] of 1%.
Work on O=C(O)c1cc(=O)oc2cc(OCc3cccc(Cl)c3)ccc12 yielded an IC50 [1] of 100000 nM.
O=C(CCl)Nc1cc(=O)oc2cc(OCc3cccc(Cl)c3)ccc12 showed an IC50 [1] of 398 nM and an IC50 [2] of 5750 nM.
In the case of NC(=O)CNc1cc(=O)oc2cc(OCc3cccc(Cl)c3)ccc12, the IC50 [1] is reported as 49 nM and the IC50 [2] is reported as 95.5 nM.
For O=C(O)COc1cc(=O)oc2cc(OCc3cccc(Cl)c3)ccc12, the IC50 [1] was 31600 nM.
Compound O=c1cc(CCCl)c2ccc(OCc3cccc(Cl)c3)cc2o1 has an IC50 [1] of 12.9 nM and an inhibition at 10 µM [3] of 3%.

Reference: ChEMBL document CHEMBL3352257, “In silico design of novel 2H-chromen-2-one derivatives as potent and selective MAO-B inhibitors” (Eur J Med Chem, 2015)
